# Key:
# [1] = target: T1, Butyrylcholinesterase (Equus caballus, UniProt Q9N1N9); test: In vitro inhibitory concentration against Butyrylcholinesterase of horse serum; value ranges from 0.73-0.77
# Summary of the method: (§1)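 Ellman assay followed, with 200 µM butyrylthiocholine as substrate. Runs were in triplicate with four-point dose-response curves. IC50 and fiducial limits came from log concentration versus % inhibition.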
# [2] = target: T2, Acetylcholinesterase (Homo sapiens, UniProt P22303); test: In vitro inhibitory concentration against purified Acetylcholinesterase of human erythrocytes; value ranges from 1.32-2.23
# [3] = target: T3, Amine oxidase [flavin-containing] B (Rattus norvegicus, UniProt P19643); test: In vitro inhibitory concentration against Monoamine oxidase B of rat brain homogenates; value ranges from 0.3-1.2; type: tissue-based
# T3 sequence (P19643 whole entry): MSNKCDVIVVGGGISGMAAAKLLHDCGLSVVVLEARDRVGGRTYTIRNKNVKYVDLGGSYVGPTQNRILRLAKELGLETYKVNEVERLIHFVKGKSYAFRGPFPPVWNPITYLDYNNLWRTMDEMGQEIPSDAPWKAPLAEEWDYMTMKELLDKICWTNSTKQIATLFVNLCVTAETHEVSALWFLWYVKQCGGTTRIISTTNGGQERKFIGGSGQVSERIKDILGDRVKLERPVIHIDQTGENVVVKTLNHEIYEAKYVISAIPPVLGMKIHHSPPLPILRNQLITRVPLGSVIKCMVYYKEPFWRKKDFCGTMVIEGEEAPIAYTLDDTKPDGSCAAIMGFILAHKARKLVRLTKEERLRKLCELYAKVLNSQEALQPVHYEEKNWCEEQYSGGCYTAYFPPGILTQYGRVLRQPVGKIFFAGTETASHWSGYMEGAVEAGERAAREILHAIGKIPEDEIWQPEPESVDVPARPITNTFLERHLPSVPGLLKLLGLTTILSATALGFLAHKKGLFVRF
# [4] = target: T4, Amine oxidase [flavin-containing] A (Rattus norvegicus, UniProt P21396); test: In vitro inhibitory concentration against Monoamine oxidase A of rat brain homogenates; value ranges from 0.09-0.16; type: tissue-based
# T4 sequence (P21396 whole entry): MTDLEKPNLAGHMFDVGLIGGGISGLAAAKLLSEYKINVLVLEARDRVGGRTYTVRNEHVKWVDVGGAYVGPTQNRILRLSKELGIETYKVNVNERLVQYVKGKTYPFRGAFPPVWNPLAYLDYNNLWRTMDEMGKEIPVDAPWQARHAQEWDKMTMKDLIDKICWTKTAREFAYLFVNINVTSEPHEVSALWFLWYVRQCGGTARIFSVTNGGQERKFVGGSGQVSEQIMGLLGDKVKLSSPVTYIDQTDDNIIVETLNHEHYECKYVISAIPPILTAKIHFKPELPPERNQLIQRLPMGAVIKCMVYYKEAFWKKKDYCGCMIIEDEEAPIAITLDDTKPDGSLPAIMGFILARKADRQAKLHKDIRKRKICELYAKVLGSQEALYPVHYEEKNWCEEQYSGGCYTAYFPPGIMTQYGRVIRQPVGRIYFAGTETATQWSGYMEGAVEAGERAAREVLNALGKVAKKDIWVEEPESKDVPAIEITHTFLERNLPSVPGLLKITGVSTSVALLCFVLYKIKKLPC
# [5] = target: T3, Amine oxidase [flavin-containing] B; test: In vitro inhibitory concentration against Monoamine oxidase B of rat brain homogenates; value ranges from 2.8-8.3; type: tissue-based
# [6] = target: T4, Amine oxidase [flavin-containing] A; test: In vitro inhibitory concentration against Monoamine oxidase A of rat brain homogenates; value ranges from 4.7-16.8; type: tissue-based
# [7] = target: T4, Amine oxidase [flavin-containing] A; test: In vitro inhibitory concentration against Monoamine oxidase A of rat brain homogenates; value ranges from 14-340; type: tissue-based
# [8] = target: T3, Amine oxidase [flavin-containing] B; test: In vitro inhibitory concentration against Monoamine oxidase B of rat brain homogenates; value ranges from 22-530; type: tissue-based
# [9] = target: T2, Acetylcholinesterase; test: In vitro inhibitory concentration against purified Acetylcholinesterase of human erythrocytes; value ranges from 0.79-0.93
# [10] = target: T3, Amine oxidase [flavin-containing] B; test: In vitro inhibitory concentration against Monoamine oxidase B of rat brain homogenates; value ranges from 1.5-5.2; type: tissue-based
# [11] = target: T4, Amine oxidase [flavin-containing] A; test: In vitro inhibitory concentration against Monoamine oxidase A of rat brain homogenates; value ranges from 0.1-0.9; type: tissue-based
# [12] = target: T1, Butyrylcholinesterase; test: In vitro inhibitory concentration against Butyrylcholinesterase of horse serum; value ranges from 0.45-1.08; summary of the method: as §1
# [13] = target: T2, Acetylcholinesterase; test: In vitro inhibitory concentration against purified Acetylcholinesterase of human erythrocytes; value ranges from 3.69-33.1
# [14] = target: T3, Amine oxidase [flavin-containing] B; test: In vitro inhibitory concentration against Monoamine oxidase B of rat brain homogenates; value ranges from 0.11-0.57; type: tissue-based
# Summary of the method: (§2)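 Rat brain homogenate (in 0.3 M sucrose) as enzyme source; compounds diluted 10⁻²M to 10⁻⁹M in 0.05 M phosphate buffer with 0.15 μM clorgyline; preincubated 60 min at 37 °C, then 10 μM ¹⁴C-phenylethylamine added for 20 min more; stopped with citric acid; metabolites extracted into toluene/ethyl acetate, scintillation counted; activity as % of control, tranylcypromine blank.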
# [15] = target: T4, Amine oxidase [flavin-containing] A; test: In vitro inhibitory concentration against Monoamine oxidase A of rat brain homogenates; value ranges from 0.8-3.7; type: tissue-based
# [16] = target: T2, Acetylcholinesterase; test: In vitro inhibitory concentration against purified Acetylcholinesterase of human erythrocytes; value ranges from 26.2-5898
# [17] = target: T3, Amine oxidase [flavin-containing] B; test: In vitro inhibitory concentration against Monoamine oxidase B of rat brain homogenates; value ranges from 75-200
# [18] = target: T1, Butyrylcholinesterase; test: In vitro inhibitory concentration against Butyrylcholinesterase of horse serum; value ranges from 0.28-0.30; summary of the method: as §1
# [19] = target: T4, Amine oxidase [flavin-containing] A; test: In vitro inhibitory concentration against Monoamine oxidase A of rat brain homogenates; value ranges from 12.1-17.6; type: tissue-based
# [20] = target: T1, Butyrylcholinesterase; test: In vitro inhibitory concentration against Butyrylcholinesterase of horse serum; value ranges from 1.19-8.56; summary of the method: as §1
# [21] = target: T2, Acetylcholinesterase; test: In vitro inhibitory concentration against purified Acetylcholinesterase of human erythrocytes; value ranges from 13.6-27.3
# [22] = target: T3, Amine oxidase [flavin-containing] B; test: In vitro inhibitory concentration against Monoamine oxidase B of rat brain homogenates; value ranges from 0.08-0.38; type: tissue-based; summary of the method: as §2
# [23] = target: T4, Amine oxidase [flavin-containing] A; test: In vitro inhibitory concentration against Monoamine oxidase A of rat brain homogenates; value ranges from 1.8-2.5; type: tissue-based
# [24] = target: T2, Acetylcholinesterase; test: In vitro inhibitory concentration against purified Acetylcholinesterase of human erythrocytes; value ranges from 12.6-74.0
# [25] = target: T1, Butyrylcholinesterase; test: In vitro inhibitory concentration against Butyrylcholinesterase of horse serum; value ranges from 0.90-0.95; summary of the method: as §1
# [26] = target: T3, Amine oxidase [flavin-containing] B; test: In vitro inhibitory concentration against Monoamine oxidase B of rat brain homogenates; value ranges from 9.5-17.2
# [27] = target: T1, Butyrylcholinesterase; test: In vitro inhibitory concentration against Butyrylcholinesterase of horse serum; value ranges from 0.21-1.26; summary of the method: as §1
# [28] = target: T4, Amine oxidase [flavin-containing] A; test: In vitro inhibitory concentration against Monoamine oxidase A of rat brain homogenates; value ranges from 2-8; type: tissue-based
# [29] = target: T2, Acetylcholinesterase; test: In vitro inhibitory concentration against purified Acetylcholinesterase of human erythrocytes
# [30] = target: T4, Amine oxidase [flavin-containing] A; test: In vitro inhibitory concentration against Monoamine oxidase A of rat brain homogenates; value ranges from 150-320; type: tissue-based
# [31] = target: T3, Amine oxidase [flavin-containing] B; test: In vitro inhibitory concentration against Monoamine oxidase B of rat brain homogenates; value ranges from 30-230; type: tissue-based
# [32] = target: T2, Acetylcholinesterase; test: In vitro inhibitory concentration against purified Acetylcholinesterase of human erythrocytes; value ranges from 7.5-19.5
# [33] = target: T4, Amine oxidase [flavin-containing] A; test: In vitro inhibitory concentration against Monoamine oxidase A of rat brain homogenates; value ranges from 370-520; type: tissue-based
# [34] = target: T1, Butyrylcholinesterase; test: In vitro inhibitory concentration against Butyrylcholinesterase of horse serum; value ranges from 0.16-0.41; summary of the method: as §1
# [35] = target: T4, Amine oxidase [flavin-containing] A; test: In vitro inhibitory concentration against Monoamine oxidase A of rat brain homogenates; value ranges from 1.3-5.6; type: tissue-based
# [36] = target: T3, Amine oxidase [flavin-containing] B; test: In vitro inhibitory concentration against Monoamine oxidase B of rat brain homogenates; value ranges from 11-52; type: tissue-based
# [37] = target: T2, Acetylcholinesterase; test: In vitro inhibitory concentration against purified Acetylcholinesterase of human erythrocytes; value ranges from 0.18-0.32
# T1 sequence (Q9N1N9 whole entry): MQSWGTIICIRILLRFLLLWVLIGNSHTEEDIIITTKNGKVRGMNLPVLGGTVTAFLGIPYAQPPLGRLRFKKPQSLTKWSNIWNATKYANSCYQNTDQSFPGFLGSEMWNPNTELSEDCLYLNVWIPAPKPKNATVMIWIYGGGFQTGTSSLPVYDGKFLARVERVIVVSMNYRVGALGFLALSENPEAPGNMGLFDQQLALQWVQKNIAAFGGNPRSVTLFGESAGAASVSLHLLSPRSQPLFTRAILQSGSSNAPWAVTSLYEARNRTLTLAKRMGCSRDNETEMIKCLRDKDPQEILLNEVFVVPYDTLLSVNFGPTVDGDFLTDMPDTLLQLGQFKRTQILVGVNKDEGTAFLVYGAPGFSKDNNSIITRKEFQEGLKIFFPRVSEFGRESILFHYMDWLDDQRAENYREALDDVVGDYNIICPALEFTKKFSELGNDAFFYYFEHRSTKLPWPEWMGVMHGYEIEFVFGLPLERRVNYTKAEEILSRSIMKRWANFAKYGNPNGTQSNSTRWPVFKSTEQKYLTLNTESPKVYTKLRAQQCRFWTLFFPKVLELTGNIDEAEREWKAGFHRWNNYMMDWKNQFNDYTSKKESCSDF
# T2 sequence (P22303 whole entry): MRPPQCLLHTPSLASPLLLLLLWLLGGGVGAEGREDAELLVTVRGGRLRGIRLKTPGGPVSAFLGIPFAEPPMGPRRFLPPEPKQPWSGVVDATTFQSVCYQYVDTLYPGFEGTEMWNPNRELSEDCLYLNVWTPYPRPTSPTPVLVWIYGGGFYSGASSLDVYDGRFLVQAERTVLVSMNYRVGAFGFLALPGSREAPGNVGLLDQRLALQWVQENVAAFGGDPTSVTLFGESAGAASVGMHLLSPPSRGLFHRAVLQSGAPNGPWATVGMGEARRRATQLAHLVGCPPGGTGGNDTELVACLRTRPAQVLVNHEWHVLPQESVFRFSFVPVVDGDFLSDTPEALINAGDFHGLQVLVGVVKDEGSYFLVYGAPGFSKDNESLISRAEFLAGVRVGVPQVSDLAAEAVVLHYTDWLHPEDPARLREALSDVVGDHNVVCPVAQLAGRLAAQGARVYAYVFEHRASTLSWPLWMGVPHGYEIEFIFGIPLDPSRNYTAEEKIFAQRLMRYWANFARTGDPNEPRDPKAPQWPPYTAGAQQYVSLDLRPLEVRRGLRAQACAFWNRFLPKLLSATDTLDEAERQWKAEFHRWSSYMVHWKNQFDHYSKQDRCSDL
compound,measurement,setting,value
C#CCN(C)C(C)Cc1cccc(OC(=O)N(C)C)c1 (configuration not stated),IC50,[1],0.75 µM
same,IC50,[2],1.64 µM
same,IC50,[3],0.8 µM
same,IC50,[4],0.12 µM
C#CCN(C)C(C)Cc1cccc(O)c1 (configuration not stated),IC50,[5],4.8 µM
same,IC50,[6],8.9 µM
C#CCNCCc1cccc(O)c1,IC50,[7],67 µM
same,IC50,[8],107 µM
C#CCN(C)CCc1cccc(OC(=O)N(C)C)c1,IC50,[9],0.85 µM
same,IC50,[10],2.8 µM
same,IC50,[11],0.3 µM
C#CCN(C)C(C)Cc1cccc(OC(=O)N(C)C2CCCCC2)c1 (configuration not stated),IC50,[12],0.67 µM
same,IC50,[13],8.67 µM
same,IC50,[14],0.24 µM
same,IC50,[15],1.7 µM
C#CCNC1CCc2ccc(OC(=O)N(C)CC)cc2C1 (configuration not stated),IC50,[16],204 µM
same,IC50,[17],120 µM
same,IC50,[18],0.29 µM
C#CCNC(C)Cc1cccc(OC(=O)N(C)CCC)c1 (configuration not stated),IC50,[19],14.6 µM
same,IC50,[20],2.07 µM
same,IC50,[21],19.1 µM
same,IC50,[22],0.17 µM
C#CCNC(C)Cc1cccc(OC(=O)N(C)CC)c1 (configuration not stated),IC50,[23],2.1 µM
same,IC50,[24],33.9 µM
same,IC50,[25],0.93 µM
same,IC50,[26],12.8 µM
C#CCN(C)[C@@H]1CCc2ccc(OC(=O)N(C)CC)cc21,IC50,[27],0.55 µM
same,IC50,[28],4 µM
same,IC50,[29],1200 µM
C#CCN[C@@H]1CCc2ccc(OC(=O)N(C)CCCC)cc21,IC50,[30],220 µM
same,IC50,[31],150 µM
same,IC50,[32],11.6 µM
C#CCN[C@H]1CCc2ccc(O)cc21,IC50,[33],440 µM
C#CCNCCc1cccc(OC(=O)N(C)C)c1,IC50,[34],0.21 µM
same,IC50,[35],2.7 µM
same,IC50,[36],24 µM
same,IC50,[37],0.22 µM

# Reference: ChEMBL document CHEMBL1135657, “Novel dual inhibitors of AChE and MAO derived from hydroxy aminoindan and phenethylamine as potential treatment for Alzheimer's disease” (J Med Chem, 2002)
